Measured values reported in ChEMBL document CHEMBL1121426, “Structure-activity study of antiulcerous and antiinflammatory drugs by discriminant analysis” (J Med Chem, 1980).

Columns and labels:
[1] = Partition coefficient (logP); type: physicochemical; conditions: octanol/water
Rattus norvegicus [2] = experiment: Antiulcer activity in rat at the dose of 20 mg/kg administered intraperitoneally.; type: functional; conditions: ip, route intraperitoneal
In short: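 Pyloric ligation was done under ether on Wistar-King rats (200-250 g, 10 per group) fasted 24 h. Drug was suspended at 10 mg/mL in 0.9% saline with a trace of Tween 80 and given ip at 20 mg/kg; controls received saline. Forestomach ulcers were scored macroscopically 18 h later as an ulcer index. Percent inhibition was taken versus the mean control index; error <±10%.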

Rattus norvegicus [3] = experiment: Tested for inhibition of edema growth in rat; type: functional; design: concentration or dose not given beside the values
In short: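 Carrageenin paw edema in male Wistar rats (120-150 g, 10 per group). Dosing was oral, as 1% suspensions in 0.5% aqueous Na-CMC: phenylacetic acids at 100 mg/kg, aminouracils at 200 mg/kg. Paw volume was read by mercury displacement before and 3 h after injection. Percent inhibition of mean swelling was taken versus control; error <±10%.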

| Structure (SMILES) | logP [1] | inhibition in vivo at 20 mg/kg (Rattus norvegicus [2]) | Inhibition (Rattus norvegicus [3]) |
| --- | --- | --- | --- |
| Nc1nc(N)nc(-c2c(Cl)cccc2Cl)n1 | 1.38 | 54% | – |
| Nc1nc(N)nc(-c2ccc(Cl)cc2Cl)n1 | 2.07 | 100% | – |
| O=C(O)Cc1cccc(F)c1 | 1.59 | – | 0% |
| Cc1cccc(CC(=O)O)c1 | 1.89 | – | 0% |
| C=CCn1c(C)c(N(C)C)c(=O)n(-c2ccccc2)c1=O | 1.44 | – | 54% |
| COc1cc(CC(=O)O)cc(C(C)C)c1 | 2.75 | – | 10% |
| CCCCOc1cc(C)cc(CC(=O)O)c1 | 3.38 | – | 3% |
| CCOc1cccc(CC(=O)O)c1 | 1.88 | – | 17% |
| O=C(O)Cc1cc(O)cc(-c2ccccc2)c1 | 2.75 | – | 14% |
| CCN(CC)c1c(C)n(C)c(=O)n(-c2ccccc2)c1=O | 2.11 | – | 45% |
| COc1cc(CC(=O)O)cc(C2CCCCC2)c1 | 3.66 | – | 35% |
| COc1cc(CC(=O)O)cc(-c2ccc(F)cc2)c1 | 3.5 | – | 74% |
| COc1cc(CC(=O)O)cc(-c2ccc(Cl)cc2Cl)c1 | 4.08 | – | 60% |
| Cc1c(N(C)C)c(=O)n(C)c(=O)n1C | 0.99 | – | 37% |
| Cc1c(N(C)C)c(=O)[nH]c(=O)n1-c1ccccc1 | 1.4 | – | 35% |
| Cc1c(N(C)C)c(=O)n(C)c(=O)n1-c1ccccc1 | 1.19 | – | 65% |
| C=CCN(CC=C)c1c(C)n(-c2ccccc2)c(=O)n(C)c1=O | 2.59 | – | 46% |
| Nc1nc(N)nc(-c2cc(F)ccc2Br)n1 | 1.45 | 78% | – |
| COc1ccc(-n2c(C)c(N(C)C)c(=O)n(C)c2=O)cc1 | 1.96 | – | 41% |
| Nc1nc(N)nc(-c2cc(F)ccc2Cl)n1 | 1.38 | 78% | – |

| Structure (SMILES) | logP [1] | inhibition in vivo at 20 mg/kg (Rattus norvegicus [2]) | Inhibition (Rattus norvegicus [3]) |
| --- | --- | --- | --- |
| Nc1nc(N)nc(-c2cc(Cl)ccc2F)n1 | 1.81 | 89% | – |
| Nc1nc(N)nc(-c2cc(C(F)(F)F)ccc2Cl)n1 | 2.27 | 51% | – |
| Cc1c(N(C)C)c(=O)n(-c2ccccc2)c(=O)n1C | 1.3 | – | 44% |
| Cc1c(N(C)C)c(=O)n(CCO)c(=O)n1-c1ccccc1 | 1.12 | – | 34% |
| COc1cc(CC(=O)O)cc(-c2ccc(C)cc2)c1 | 3.72 | – | 23% |
| Cc1cc(CC(=O)O)cc(OCC(C)C)c1 | 3.33 | – | 13% |
| Cc1ccc(-c2nc(N)nc(N)n2)cc1 | 1.92 | 54% | – |
| Cc1c(N(C)C)c(=O)n(-c2ccccc2)c(=O)n1CCO | 0.85 | – | 31% |
| CCN(CC)c1c(C)n(-c2ccccc2)c(=O)n(CC)c1=O | 2.78 | – | 53% |
| COc1ccc(Br)cc1-c1nc(N)nc(N)n1 | 1.53 | 49% | – |
| COc1ccc(-c2cc(CC(=O)O)cc(OC)c2)cc1 | 3.28 | – | 13% |
| Nc1nc(N)nc(-c2cc(Cl)ccc2Br)n1 | 1.85 | 81% | – |
| Nc1nc(N)nc(-c2cccc(Cl)c2)n1 | 2.33 | 100% | – |
| COc1cc(C)cc(CC(=O)O)c1 | 1.94 | – | 6% |
| O=C(O)Cc1cc(O)cc(-c2ccc(Cl)cc2)c1 | 3.42 | – | 14% |
| O=C(O)Cc1cccc([N+](=O)[O-])c1 | 1.34 | – | 0% |
| COc1cc(CC(=O)O)cc(-c2ccccc2)c1 | 3.3 | – | 68% |
| Nc1nc(N)nc(-c2ccccc2[N+](=O)[O-])n1 | 0.49 | 11% | – |
| CCN(CC)c1c(C)n(CC)c(=O)n(-c2ccccc2)c1=O | 2.2 | – | 57% |
| Cc1c(N2CCCCC2)c(=O)n(-c2ccccc2)c(=O)n1C | 2.76 | – | 27% |
